26 molecules from ChEMBL document CHEMBL3259773, “Indirubin core structure of glycogen synthase kinase-3 inhibitors as novel chemotype for intervention with 5-lipoxygenase” (J Med Chem, 2014) can be followed below.

For test [1], the target named is T1, Polyunsaturated fatty acid 5-lipoxygenase (Homo sapiens) (UniProt P09917).
T1 sequence (whole entry): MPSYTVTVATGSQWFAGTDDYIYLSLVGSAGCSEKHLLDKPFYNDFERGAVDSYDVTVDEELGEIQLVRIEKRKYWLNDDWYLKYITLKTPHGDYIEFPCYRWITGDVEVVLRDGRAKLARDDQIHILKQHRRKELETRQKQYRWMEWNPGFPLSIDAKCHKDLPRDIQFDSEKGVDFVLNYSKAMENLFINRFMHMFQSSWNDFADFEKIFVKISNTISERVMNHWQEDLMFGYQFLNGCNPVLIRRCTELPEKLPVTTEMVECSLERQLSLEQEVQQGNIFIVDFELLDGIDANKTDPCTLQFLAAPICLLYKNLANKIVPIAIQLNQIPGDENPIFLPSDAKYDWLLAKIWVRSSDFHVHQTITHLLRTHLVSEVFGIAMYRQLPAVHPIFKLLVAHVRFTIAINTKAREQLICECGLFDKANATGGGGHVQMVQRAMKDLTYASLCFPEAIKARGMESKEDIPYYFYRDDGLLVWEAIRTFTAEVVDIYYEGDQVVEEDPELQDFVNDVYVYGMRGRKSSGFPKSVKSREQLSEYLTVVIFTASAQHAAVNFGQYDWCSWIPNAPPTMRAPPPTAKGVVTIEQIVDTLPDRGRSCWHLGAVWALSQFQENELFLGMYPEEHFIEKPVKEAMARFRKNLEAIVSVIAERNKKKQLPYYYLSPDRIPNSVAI
The test is described as follows: Inhibition of human recombinant 5-LO assessed as product formation at 3 uM by cell-free assay relative to control; values are per cent of control.

Test [2] has as its target T1, Polyunsaturated fatty acid 5-lipoxygenase (Homo sapiens). Nature of the test: Inhibition of 5-LO in human neutrophils assessed as product formation at 3 uM by cell-intact assay relative to control in presence of 2.5 uM A23187 ionophore; values are per cent of control.
Test [3] has the same target. The test is described as follows: Binding affinity to human recombinant 5-LO ATP-bindng site using ATP-agaarose column in S40 fraction of Escherichia coli. Put shortly:
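E. coli S40 fraction (40,000 × g supernatant) bound to ATP-agarose for 10 min at 4 °C. Pellets washed 3× with PBS-1 mM EDTA, then exposed to vehicle (0.1% DMSO) or compound for 30 min at 4 °C. Eluates and pellet-bound 5-LO resolved by SDS-PAGE and Western blot. Representative of three experiments.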

The target in test [4] is T2, Polyunsaturated fatty acid 5-lipoxygenase (Homo sapiens, UniProt P09917).
T2 sequence (P09917 whole entry): T1 sequence (whole entry)
Nature of the test: Inhibition of human recombinant 5-LO assessed as product formation by cell-free assay relative to control. Summed up: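 Partially purified human recombinant 5-LO (ATP-agarose eluate, 0.5–2 μg) in PBS-EDTA with 1 mM ATP. Preincubated with vehicle or compound 10 min at 4 °C, prewarmed 30 s at 37 °C, then started with 2 mM CaCl2 and 20 μM AA. Products analysed by HPLC. Means ± SE, n = 3 or 4; IC50 by sigmoidal variable-slope fit.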

Test [5] deals with T2, Polyunsaturated fatty acid 5-lipoxygenase. Nature of the test: Inhibition of 5-LO in human neutrophils assessed as product formation by cell-intact assay relative to control in presence of 2.5 uM A23187 ionophore. Put shortly:
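Intact human neutrophils, 5 × 10^6 cells/mL, stimulated with 2.5 μM A23187. 5-LO products analysed by HPLC or UPLC–MS/MS and expressed relative to DMSO vehicle control. Means ± SE, n = 3 or 4; IC50 from sigmoidal variable-slope fit.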

The target is the same in test [6]. The test is described as follows: Inhibition of 5-LO in human neutrophils assessed as product formation by cell-intact assay relative to control in presence of 20 uM A23187/AA ionophore. Summed up:
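Intact human neutrophils, 5 × 10^6 cells/mL, stimulated with 2.5 μM A23187 plus 20 μM exogenous AA. 5-LO products quantified by HPLC or UPLC–MS/MS relative to vehicle control. IC50 from sigmoidal variable-slope fit, means ± SE, n = 3.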

In test [7] the test system is SH-SY5Y. The test is described as follows: Anticancer activity against human SH-SY5Y cells assessed as reduction in cell viability. The class given is functional, cell-based.
In test [8] the target is T3, Prostaglandin E synthase (Homo sapiens) (UniProt O14684).
T3 sequence (whole entry): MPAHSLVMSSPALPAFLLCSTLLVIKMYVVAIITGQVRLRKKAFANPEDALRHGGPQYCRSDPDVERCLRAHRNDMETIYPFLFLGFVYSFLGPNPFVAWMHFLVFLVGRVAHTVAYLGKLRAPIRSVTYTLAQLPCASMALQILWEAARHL
The test is described as follows: Inhibition of human mPGES1 from human A549 cells assessed as PGE2 at 10 uM after 15 mins by HPLC. The format is cell-based. Put shortly: (§1)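 Enzyme (ovine COX-1) or A549 microsomal preparation (human mPGES-1) given compound or reference inhibitor 10 min before reaction start. Activity expressed as % of 0.1% DMSO vehicle control, read-outs 12-HHT (COX-1) and PGE2 (mPGES-1). Means ± SE, n = 3.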

Test [9] addresses T4, Prostaglandin G/H synthase 1 (Ovis aries) (UniProt P05979).
T4 sequence (whole entry): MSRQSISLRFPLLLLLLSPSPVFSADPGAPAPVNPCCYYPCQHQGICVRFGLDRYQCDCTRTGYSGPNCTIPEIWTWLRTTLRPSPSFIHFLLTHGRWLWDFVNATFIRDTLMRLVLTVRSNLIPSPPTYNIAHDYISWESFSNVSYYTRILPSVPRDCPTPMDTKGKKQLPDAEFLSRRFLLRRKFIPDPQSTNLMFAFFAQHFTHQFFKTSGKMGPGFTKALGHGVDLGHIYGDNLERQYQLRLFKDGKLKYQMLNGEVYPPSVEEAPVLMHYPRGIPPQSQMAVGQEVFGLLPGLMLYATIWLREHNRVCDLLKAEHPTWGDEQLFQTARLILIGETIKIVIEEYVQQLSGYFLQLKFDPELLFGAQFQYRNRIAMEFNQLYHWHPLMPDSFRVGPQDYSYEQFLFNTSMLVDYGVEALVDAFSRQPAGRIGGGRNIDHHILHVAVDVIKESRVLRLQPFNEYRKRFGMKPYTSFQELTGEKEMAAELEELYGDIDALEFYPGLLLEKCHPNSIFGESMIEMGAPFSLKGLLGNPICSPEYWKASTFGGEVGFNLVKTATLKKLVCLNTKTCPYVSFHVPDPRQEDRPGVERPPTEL
Nature of the test: Inhibition of ovine COX1 using arachidonic acid at 10 uM after 5 mins by HPLC analysis. Summed up:
as §1

Test [10] in a line: Inhibition of pig brain GSK3 using YRRAAVPPSPSLSRHSSPHQSpEDEEE substrate by cell-free assay. On the set-up: species or system Sus scrofa.

Activity calls are given as the source filed them. The calls are words filed in the database; no cut-off is given here.

For the molecule `O=C1Nc2cc(Br)ccc2/C1=C1/Nc2ccccc2/C1=N\OCCO`, the residual activity amounted to 88.3% in test [1] and 81.5% in [2].
On the same counts, the results for `O=C1Nc2c(Br)cccc2/C1=C1/Nc2ccc(/C=N/O)cc2C1=O` are 80% and 95.1%.
Consider `CN1C(=O)/C(=C2\Nc3ccccc3\C2=N/O)c2cccc(Br)c21`, for which the outcome in test [3] was inactive. Moreover, the residual activity came out at 97.7% in test [1] and 122% in test [2].
As to `O=C1Nc2cc(Br)ccc2/C1=C1/Nc2ccccc2/C1=N\OCCN1CCCC1`, the residual activity in test [1] stood at 75.1%; in [2], 127%.
As for `O=C1Nc2c(Cl)cccc2/C1=C1/Nc2ccccc2/C1=N\O`, the half-maximal inhibitory concentration (IC50) in test [4] worked out at 4.9 µM; in test [5], 4.9 µM; in test [6], 3.1 µM. Besides, the residual activity in test [1] is 65.8%; in [2] it was 67.4%.
With `O=C1Nc2c(Br)cccc2/C1=C1/Nc2ccccc2C1=O`, the residual activity in test [1] was found to be 85.4%; in test [2] it was 110%.
Turning to `COC(=O)c1ccc2c(c1)C(=N\O)/C(=C1/C(=O)Nc3c(Br)cccc31)N2`, the values for the residual activity in test [1] and in [2] were 72.8% and 99.1%, respectively.
On to `O=C1Nc2cc(Br)ccc2/C1=C1/Nc2ccccc2/C1=N\OCCN1CCN(CCO)CC1`, for which the figures for the residual activity in test [1] and in test [2] were 89.3% and 119%, respectively.
In the case of `O=C1Nc2c(Br)cccc2/C1=C1/Nc2cc(C(=O)O)ccc2C1=O`, the residual activity in test [1] was determined as 80%; in test [2] it was 105%.
On to `O=C1Nc2c(Br)cccc2/C1=C1/Nc2ccccc2/C1=N\O`, for which the figures for the half-maximal inhibitory concentration (IC50) in test [4], in test [5] and in test [6] were 5.8 µM, 1.7 µM and 3.6 µM, respectively. In test [7], the concentration giving a half-maximal response (EC50) stood at 8 µM. The results for the residual activity in [1] and in test [2] were 68.9% and 43%, respectively.
Turning to `CN(CCO/N=C1/C(=C2/C(=O)Nc3cc(Br)ccc32)Nc2ccccc21)CC(O)CO` (configuration not stated), the residual activity in test [1] turned out to be 71.5%; in test [2], 87%.
For `CN1CCN(CCO/N=C2/C(=C3/C(=O)Nc4cc(Br)ccc43)Nc3ccccc32)CC1` the same measures were 82.1% and 91.1%.
On the same counts, the results for `CC(=O)O/N=C1/C(=C2/C(=O)Nc3c(Br)cccc32)Nc2ccccc21` are 79.2% and 112%.
On the same counts, the results for `O=C1Nc2cc(Br)ccc2/C1=C1/Nc2ccccc2/C1=N\OCC(O)CO` (configuration not stated) are 58% and 77.7%.
Take `CC(C)c1ccc2c(c1)c(SC(C)(C)C)c(CC(C)(C)C(=O)O)n2Cc1ccc(Cl)cc1`: the inhibition result in test [8] was “Active”.
Turning to `O=C1Nc2c(Br)cccc2/C1=C1/Nc2cc(C(=O)O)ccc2/C1=N\O`, the residual activity in test [1] came to 77.1%; in [2], 123%.
Regarding `O=C1Nc2cc(Br)ccc2/C1=C1/Nc2ccccc2/C1=N\OCCN1CCOCC1`, the residual activity in test [1] came out at 60.3%; in test [2], 62.7%.
On to `O=C1Nc2c(F)cccc2/C1=C1/Nc2ccccc2/C1=N\O`, for which the half-inhibitory concentration (IC50) amounted to 3.7 µM in test [4], 5 µM in [5] and 3.3 µM in [6]. Also, the residual activity is 58.1% in [1] and 50.4% in test [2].
Regarding `O=C1Nc2cc(Br)ccc2/C1=C1/Nc2ccccc2/C1=N\OCCN1CCNCC1`, the residual activity in test [1] was 76.2%; in [2], 64.7%.
Turning to `O=Nc1c(-c2c(O)[nH]c3ccccc23)[nH]c2cc(Br)ccc12`, the residual activity in test [1] was found to be 43.9%; in [2], 111%.
Consider `COc1ccc2c(c1)c(CC(=O)O)c(C)n2C(=O)c1ccc(Cl)cc1`, for which, in test [9], the inhibition result is “Active”.
Regarding `O=C1Nc2ccc(Br)cc2/C1=C1/Nc2ccccc2/C1=N\O` [INDIRUBIN 2], the values for the half-maximal inhibitory concentration (IC50) in test [4], in test [5] and in [6] were 5.6 µM, 2.6 µM and 3.3 µM, respectively. Besides, the residual activity stood at 62.3% in test [1] and 51.1% in test [2].
As for `O=C1Nc2c(cccc2C(F)(F)F)/C1=C1/Nc2ccccc2/C1=N\O`, the residual activity in test [1] was determined as 68%; in test [2], 92.6%.
On the same counts, the results for `CO/N=C1/C(=C2/C(=O)Nc3c(Br)cccc32)Nc2ccccc21` are 82.9% and 120%.
In the case of `O=Nc1c(-c2c(O)[nH]c3ccccc23)[nH]c2ccccc12` [INDIRUBIN-3-MONOXIME], the 50% inhibitory concentration (IC50) is 15 µM in test [4], 11.1 µM in test [5], 8.2 µM in test [6] and 0.022 µM in test [10]. In addition, the residual activity stood at 78.4% in test [1] and 92.2% in test [2].
On to `CC(c1cc2ccccc2s1)N(O)C(N)=O` (configuration not stated), for which the residual activity in [2] worked out at 37.9%.
